What was measured:
Rattus norvegicus = experiment: Reversal of heart failure-induced pulmonary edema in Sprague-Dawley rat assessed as inhibition of GSK1016790A-induced increase in lung wet weight to body weight ratio at 0.02 to 0.21 ug/kg, iv bolus loading dose followed by 0.3 to 2.3 ug/kg/min, iv continuous infusion dose for 60 mins prior to agonist administration; assay type: functional, organism-based
How it was run: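 Rats given vehicle or antagonist by i.v. infusion, then agonist GSK1016790A i.v. at 10 µg/kg/min for 10 min (100 µg/kg total). Edema scored as wet lung weight/body weight ratio against naïve animals; inhibition computed from the agonist response; mean ± SEM.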

[1] = Dose normalized AUC (0 to t) in rat at 2.4 mg/kg, po; assay type: ADME, organism-based; settings: in vivo
[2] = Oral bioavailability in Sprague-Dawley rat at 2 mg/kg by LC/MS/MS analysis; assay type: ADME, organism-based; settings: in vivo
[3] = target: Transient receptor potential cation channel subfamily A member 1 (Homo sapiens, UniProt O75762); experiment: Antagonist activity at TRPA1 (unknown origin)
TRPC3/TRPC6 = target: T1, TRPC3/TRPC6 (Homo sapiens, UniProt Q13507+Q9Y210); experiment: Antagonist activity at TRPC3/TRPC6 (unknown origin); assay type: protein-complex assay
T1 sequence (Q9Y210 whole entry): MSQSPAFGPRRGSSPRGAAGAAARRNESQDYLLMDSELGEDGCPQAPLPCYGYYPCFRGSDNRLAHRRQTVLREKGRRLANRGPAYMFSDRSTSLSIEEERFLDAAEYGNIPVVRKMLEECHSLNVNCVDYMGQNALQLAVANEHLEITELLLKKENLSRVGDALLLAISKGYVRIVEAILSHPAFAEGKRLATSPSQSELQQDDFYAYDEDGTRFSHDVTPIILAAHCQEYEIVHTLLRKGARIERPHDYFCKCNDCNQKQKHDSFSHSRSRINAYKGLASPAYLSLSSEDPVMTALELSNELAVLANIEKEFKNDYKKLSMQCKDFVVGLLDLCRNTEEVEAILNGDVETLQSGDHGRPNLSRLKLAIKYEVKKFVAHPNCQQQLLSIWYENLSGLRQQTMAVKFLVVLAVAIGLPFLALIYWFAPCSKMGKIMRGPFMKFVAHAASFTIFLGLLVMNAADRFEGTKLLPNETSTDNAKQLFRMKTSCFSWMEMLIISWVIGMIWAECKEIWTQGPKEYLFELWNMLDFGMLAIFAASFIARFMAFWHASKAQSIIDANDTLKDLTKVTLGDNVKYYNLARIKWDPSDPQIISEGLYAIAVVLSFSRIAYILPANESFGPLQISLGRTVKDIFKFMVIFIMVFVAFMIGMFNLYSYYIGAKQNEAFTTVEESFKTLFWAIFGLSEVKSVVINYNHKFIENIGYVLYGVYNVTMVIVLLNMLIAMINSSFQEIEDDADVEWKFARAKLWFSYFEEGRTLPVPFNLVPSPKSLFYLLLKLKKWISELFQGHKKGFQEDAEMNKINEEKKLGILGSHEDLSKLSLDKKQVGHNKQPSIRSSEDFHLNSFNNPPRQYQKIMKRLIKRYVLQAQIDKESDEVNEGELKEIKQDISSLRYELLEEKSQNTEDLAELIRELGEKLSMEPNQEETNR
T1 sequence (Q13507 whole entry): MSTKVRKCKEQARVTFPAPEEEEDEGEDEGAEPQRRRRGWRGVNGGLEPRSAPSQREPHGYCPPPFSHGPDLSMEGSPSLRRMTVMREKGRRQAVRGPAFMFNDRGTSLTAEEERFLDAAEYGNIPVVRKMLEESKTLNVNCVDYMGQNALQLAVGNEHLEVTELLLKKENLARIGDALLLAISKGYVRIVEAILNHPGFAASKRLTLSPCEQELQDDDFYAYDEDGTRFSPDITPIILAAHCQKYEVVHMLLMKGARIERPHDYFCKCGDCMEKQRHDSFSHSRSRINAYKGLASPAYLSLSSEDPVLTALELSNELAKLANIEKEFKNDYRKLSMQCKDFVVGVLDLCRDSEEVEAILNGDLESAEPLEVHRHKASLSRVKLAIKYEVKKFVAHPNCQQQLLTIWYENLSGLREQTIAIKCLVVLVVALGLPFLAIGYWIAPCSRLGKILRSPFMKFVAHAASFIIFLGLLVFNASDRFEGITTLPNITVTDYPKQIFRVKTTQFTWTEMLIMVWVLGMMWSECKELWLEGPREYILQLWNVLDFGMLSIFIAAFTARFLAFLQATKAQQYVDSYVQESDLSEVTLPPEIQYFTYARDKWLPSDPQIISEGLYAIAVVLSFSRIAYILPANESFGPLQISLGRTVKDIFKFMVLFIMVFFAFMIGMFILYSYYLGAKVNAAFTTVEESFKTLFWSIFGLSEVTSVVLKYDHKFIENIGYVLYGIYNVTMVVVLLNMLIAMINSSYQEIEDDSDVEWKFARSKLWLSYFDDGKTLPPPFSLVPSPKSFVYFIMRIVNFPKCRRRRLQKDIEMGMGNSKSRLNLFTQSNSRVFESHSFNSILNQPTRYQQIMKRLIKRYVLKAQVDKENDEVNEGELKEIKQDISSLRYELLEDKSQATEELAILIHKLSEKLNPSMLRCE

[4] = Plasma concentration in Sprague-Dawley rat heart failure-induced pulmonary edema model at 0.02 ug/kg, iv bolus loading dose followed by 0.3 ug/kg/min, iv continuous infusion dose for 60 mins; assay type: ADME, organism-based; settings: 2e-05 mg/kg
[5] = AUC (0 to t) in dog at 30 mg/kg, po; assay type: ADME, organism-based, Canis lupus familiaris; settings: in vivo
[6] = Dose normalized AUC (0 to t) in rat at 98 mg/kg, po; assay type: ADME, organism-based; settings: in vivo
[7] = AUC (0 to t) in rat at 98 mg/kg, po; assay type: ADME, organism-based; settings: in vivo
[8] = target: Transient receptor potential cation channel subfamily M member 2 (Homo sapiens, UniProt O94759); experiment: Antagonist activity at TRPM2 (unknown origin)
[9] = target: Transient receptor potential cation channel subfamily M member 8 (Homo sapiens, UniProt Q7Z2W7); experiment: Antagonist activity at TRPM8 (unknown origin)
[10] = Dose normalized AUC (0 to t) in dog at 30 mg/kg, po; assay type: ADME, organism-based, Canis lupus familiaris; settings: in vivo

Transient receptor potential cation channel subfamily A member 1, sequence (O75762 whole entry): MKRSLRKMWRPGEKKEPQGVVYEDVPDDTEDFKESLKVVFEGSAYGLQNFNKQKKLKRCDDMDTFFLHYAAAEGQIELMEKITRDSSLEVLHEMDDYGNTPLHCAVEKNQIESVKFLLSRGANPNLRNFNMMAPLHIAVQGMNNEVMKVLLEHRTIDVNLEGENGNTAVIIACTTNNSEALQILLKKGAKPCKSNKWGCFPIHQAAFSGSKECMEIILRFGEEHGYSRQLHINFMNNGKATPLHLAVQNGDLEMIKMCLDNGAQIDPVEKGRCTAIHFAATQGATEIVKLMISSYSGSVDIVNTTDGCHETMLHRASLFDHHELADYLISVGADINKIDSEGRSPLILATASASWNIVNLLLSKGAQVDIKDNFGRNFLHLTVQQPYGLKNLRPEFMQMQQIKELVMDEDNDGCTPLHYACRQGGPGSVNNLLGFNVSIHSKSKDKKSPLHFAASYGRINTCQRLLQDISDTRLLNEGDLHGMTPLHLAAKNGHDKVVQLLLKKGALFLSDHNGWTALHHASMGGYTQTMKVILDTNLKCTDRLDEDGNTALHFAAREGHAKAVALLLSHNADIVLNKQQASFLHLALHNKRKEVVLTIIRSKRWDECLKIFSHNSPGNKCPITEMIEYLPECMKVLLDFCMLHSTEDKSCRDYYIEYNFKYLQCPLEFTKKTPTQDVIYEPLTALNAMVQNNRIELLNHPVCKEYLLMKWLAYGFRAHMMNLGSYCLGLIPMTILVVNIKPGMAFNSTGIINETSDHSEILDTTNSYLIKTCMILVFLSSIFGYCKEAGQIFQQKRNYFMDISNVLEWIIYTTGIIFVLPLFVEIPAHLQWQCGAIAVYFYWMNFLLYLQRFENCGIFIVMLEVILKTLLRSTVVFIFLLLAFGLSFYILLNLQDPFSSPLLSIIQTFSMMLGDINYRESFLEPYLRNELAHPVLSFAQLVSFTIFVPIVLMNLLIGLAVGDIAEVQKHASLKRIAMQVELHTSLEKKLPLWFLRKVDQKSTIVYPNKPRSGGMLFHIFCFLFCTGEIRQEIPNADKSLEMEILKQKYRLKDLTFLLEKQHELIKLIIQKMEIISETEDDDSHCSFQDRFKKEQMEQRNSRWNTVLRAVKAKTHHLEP
Transient receptor potential cation channel subfamily M member 8, sequence (Q7Z2W7 whole entry): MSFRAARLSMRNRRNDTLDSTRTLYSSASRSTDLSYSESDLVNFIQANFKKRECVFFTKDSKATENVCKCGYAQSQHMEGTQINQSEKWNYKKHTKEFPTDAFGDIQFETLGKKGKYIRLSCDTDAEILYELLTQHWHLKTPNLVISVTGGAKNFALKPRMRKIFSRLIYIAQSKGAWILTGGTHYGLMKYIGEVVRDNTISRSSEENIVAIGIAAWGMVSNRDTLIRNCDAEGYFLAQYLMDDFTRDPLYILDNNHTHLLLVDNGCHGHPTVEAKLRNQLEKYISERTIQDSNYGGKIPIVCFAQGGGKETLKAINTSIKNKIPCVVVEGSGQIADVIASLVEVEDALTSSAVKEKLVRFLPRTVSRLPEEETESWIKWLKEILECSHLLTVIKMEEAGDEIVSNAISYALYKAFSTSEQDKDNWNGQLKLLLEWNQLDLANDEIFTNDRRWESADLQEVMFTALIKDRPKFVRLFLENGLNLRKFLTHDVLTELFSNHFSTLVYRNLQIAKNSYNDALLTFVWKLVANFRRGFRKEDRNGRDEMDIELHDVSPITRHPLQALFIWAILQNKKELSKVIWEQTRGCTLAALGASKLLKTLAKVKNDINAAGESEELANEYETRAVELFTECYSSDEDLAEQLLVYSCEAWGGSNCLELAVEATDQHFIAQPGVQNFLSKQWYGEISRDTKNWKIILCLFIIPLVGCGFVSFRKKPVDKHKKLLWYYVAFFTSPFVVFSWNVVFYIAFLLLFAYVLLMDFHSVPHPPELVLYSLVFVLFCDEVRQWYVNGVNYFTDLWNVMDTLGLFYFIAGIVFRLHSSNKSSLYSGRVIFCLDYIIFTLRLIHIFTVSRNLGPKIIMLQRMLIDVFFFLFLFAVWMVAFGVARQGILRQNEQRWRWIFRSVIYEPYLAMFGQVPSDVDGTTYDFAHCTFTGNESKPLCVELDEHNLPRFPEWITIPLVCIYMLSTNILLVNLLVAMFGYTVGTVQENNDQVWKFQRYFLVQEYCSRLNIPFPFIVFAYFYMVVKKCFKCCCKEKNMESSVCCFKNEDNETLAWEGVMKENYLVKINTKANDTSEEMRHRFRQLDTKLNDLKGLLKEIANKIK
Transient receptor potential cation channel subfamily M member 2, sequence (O94759 whole entry): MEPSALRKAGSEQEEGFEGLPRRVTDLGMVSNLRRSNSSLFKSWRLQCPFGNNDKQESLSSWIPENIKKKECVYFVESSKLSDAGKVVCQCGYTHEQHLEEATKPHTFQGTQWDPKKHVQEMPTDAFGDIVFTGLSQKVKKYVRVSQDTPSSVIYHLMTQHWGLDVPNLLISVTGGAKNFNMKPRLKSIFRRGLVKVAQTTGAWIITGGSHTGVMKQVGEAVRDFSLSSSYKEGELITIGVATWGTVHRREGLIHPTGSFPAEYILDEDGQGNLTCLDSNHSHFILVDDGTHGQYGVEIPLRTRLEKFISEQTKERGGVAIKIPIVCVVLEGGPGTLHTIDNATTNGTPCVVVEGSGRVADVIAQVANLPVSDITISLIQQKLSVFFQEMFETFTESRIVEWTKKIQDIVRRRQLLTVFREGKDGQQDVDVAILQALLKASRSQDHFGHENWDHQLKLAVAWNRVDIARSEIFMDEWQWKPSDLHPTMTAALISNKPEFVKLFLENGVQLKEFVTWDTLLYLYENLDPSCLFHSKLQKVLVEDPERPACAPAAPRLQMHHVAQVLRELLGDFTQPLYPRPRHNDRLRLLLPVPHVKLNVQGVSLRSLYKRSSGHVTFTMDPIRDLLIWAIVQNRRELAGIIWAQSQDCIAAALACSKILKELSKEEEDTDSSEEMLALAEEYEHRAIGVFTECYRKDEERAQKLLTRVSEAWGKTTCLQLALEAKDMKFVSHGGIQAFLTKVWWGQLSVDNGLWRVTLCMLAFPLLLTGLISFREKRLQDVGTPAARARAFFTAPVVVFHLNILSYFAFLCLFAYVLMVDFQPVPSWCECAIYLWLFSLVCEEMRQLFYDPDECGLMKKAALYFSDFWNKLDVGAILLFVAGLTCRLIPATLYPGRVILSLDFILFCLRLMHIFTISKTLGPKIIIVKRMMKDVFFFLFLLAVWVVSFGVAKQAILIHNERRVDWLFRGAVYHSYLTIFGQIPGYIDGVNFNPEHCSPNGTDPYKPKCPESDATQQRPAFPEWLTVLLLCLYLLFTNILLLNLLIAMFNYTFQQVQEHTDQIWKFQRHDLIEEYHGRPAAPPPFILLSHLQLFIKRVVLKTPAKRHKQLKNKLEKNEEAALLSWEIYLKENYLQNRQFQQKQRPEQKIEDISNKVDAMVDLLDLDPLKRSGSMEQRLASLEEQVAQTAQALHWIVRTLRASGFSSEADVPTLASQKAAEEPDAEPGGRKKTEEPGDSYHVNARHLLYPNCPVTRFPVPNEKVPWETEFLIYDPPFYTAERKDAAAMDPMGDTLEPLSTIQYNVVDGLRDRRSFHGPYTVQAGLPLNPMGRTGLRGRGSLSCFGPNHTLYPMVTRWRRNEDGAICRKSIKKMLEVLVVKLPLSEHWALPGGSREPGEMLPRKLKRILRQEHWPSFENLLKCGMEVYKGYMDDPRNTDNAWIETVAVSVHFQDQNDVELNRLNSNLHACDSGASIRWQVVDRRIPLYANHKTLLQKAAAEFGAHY

AUCt/dose [1]: 0.5 kg·h/L
bioavailability [2]: 100%
IC50 [3]: > 30 µM
IC50 (TRPC3/TRPC6): > 30 µM
concentration at 1 h [4]: 14 nM
AUC(0-t) [5]: 90000 ng·h/mL
AUCt/dose [6]: 0.4 kg·h/L
AUC(0-t) [7]: 40000 ng·h/mL
IC50 [8]: > 30 µM
IC50 [9]: > 30 µM
AUCt/dose [10]: 3 kg·h/L
SMILES: N#Cc1ccc(S(=O)(=O)N2C[C@H](S(=O)(=O)c3ccc(Cl)cc3)[C@](O)(CO)C2)c(Cl)c1
fIC50 (Rattus norvegicus): 0.3 nM
IC50 (Rattus norvegicus; Rattus norvegicus, Sprague-Dawley): 0.033 µM
